Laboratory results as given in ChEMBL document CHEMBL3102728, “Leonurusoleanolides E-J, minor spirocyclic triterpenoids from Leonurus japonicus fruits” (J Nat Prod, 2014).

How the values were obtained:
Format in all cases: functional, cell-based
[1] = Cytotoxicity against human KE-97 cells after 72 hrs by CellTitre-Glo luminescent cell viability assay; conditions: KE-97, 72 h
Huh-7 = assay: Cytotoxicity against human HuH7 cells after 72 hrs by CellTitre-Glo luminescent cell viability assay; conditions: Huh-7, 72 h
[2] = Cytotoxicity against human BGC823 cells after 72 hrs by CellTitre-Glo luminescent cell viability assay; conditions: BGC-823, 72 h
Jurkat = assay: Cytotoxicity against human Jurkat cells after 72 hrs by CellTitre-Glo luminescent cell viability assay
Procedure, shortened: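 Jurkat grown in RPMI-1640 with 10% FBS and penicillin/streptomycin at 37 °C, 5% CO2. Cells seeded at 1000 per well, then given serially diluted compounds, with staurosporine as the positive control. Incubated 72 h in the dark, away from bright light. Viability read by CellTiter-Glo luminescence. IC50 obtained by regression of % viable cells against log concentration, 10 concentrations, triplicate experiments.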

MCF7 = assay: Cytotoxicity against human MCF7 cells after 72 hrs by CellTitre-Glo luminescent cell viability assay; conditions: MCF7, 72 h

For `CC1(C)CC[C@]2(CC[C@]3(C)C(=CC[C@@H]4[C@@]5(C)C[C@@H](O)[C@H](OC(=O)/C=C/c6ccc(O)cc6)[C@@](C)(CO)[C@@H]5CC[C@]43C)[C@H]2O)C1`, the IC50 [1] was greater than 10 µM, the IC50 (Huh-7) was greater than 10 µM and the IC50 [2] was greater than 10 µM. It also gave an IC50 (Jurkat) greater than 10 µM and an IC50 (MCF7) greater than 10 µM.

For `CC1(C)CC[C@]2(CC[C@]3(C)C(=CC[C@@H]4[C@@]5(C)C[C@@H](O)[C@H](OC(=O)/C=C\c6ccc(O)cc6)[C@@](C)(CO)[C@@H]5CC[C@]43C)[C@H]2O)C1`, the IC50 [1] was greater than 10 µM, the IC50 (Huh-7) was greater than 10 µM and the IC50 [2] was greater than 10 µM. The IC50 (Jurkat) was greater than 10 µM and the IC50 (MCF7) was greater than 10 µM.

Compound `COc1cc(/C=C/C(=O)O[C@H]2[C@H](O)C[C@@]3(C)[C@@H](CC[C@]4(C)[C@@H]3CC=C3[C@@H](O)[C@@]5(CCC(C)(C)C5)CC[C@]34C)[C@]2(C)CO)ccc1O` has an IC50 [1] greater than 10 µM, an IC50 (Huh-7) greater than 10 µM and an IC50 [2] greater than 10 µM. For the same compound, the IC50 (Jurkat) was greater than 10 µM and the IC50 (MCF7) was greater than 10 µM.

With `COc1cc(/C=C\C(=O)O[C@H]2[C@H](O)C[C@@]3(C)[C@@H](CC[C@]4(C)[C@@H]3CC=C3[C@@H](O)[C@@]5(CCC(C)(C)C5)CC[C@]34C)[C@]2(C)CO)ccc1O` the IC50 [1] was greater than 10 µM, the IC50 (Huh-7) was greater than 10 µM and the IC50 [2] was greater than 10 µM. It also gave an IC50 (Jurkat) greater than 10 µM and an IC50 (MCF7) greater than 10 µM.

With `CC1(C)CC[C@]2(CC[C@]3(C)C(=CC[C@@H]4[C@@]5(C)C[C@@H](O)[C@H](O)[C@@](C)(CO)[C@@H]5CC[C@]43C)[C@H]2O)C1` the IC50 [1] was greater than 10 µM, the IC50 (Huh-7) was greater than 10 µM and the IC50 [2] was greater than 10 µM. The IC50 (Jurkat) was greater than 10 µM and the IC50 (MCF7) was 8.5 µM.

Work on `COc1cc(/C=C/C(=O)OC[C@@]2(C)[C@@H]3CC[C@]4(C)[C@H](CC=C5[C@@H](O)[C@]6(CCC(C)(C)C6)CC[C@]54C)[C@@]3(C)C[C@@H](O)[C@@H]2O)ccc1O` yielded an IC50 [1] greater than 10 µM, an IC50 (Huh-7) greater than 10 µM and an IC50 [2] greater than 10 µM. For the same compound, the IC50 (Jurkat) was greater than 10 µM and the IC50 (MCF7) was greater than 10 µM.

Work on `CC1(C)CC[C@@]2(CC[C@]3(C)C(=CC[C@@H]4[C@@]5(C)C[C@@H](O)[C@H](O)[C@@](C)(COC(=O)/C=C/c6ccc(O)cc6)[C@@H]5CC[C@]43C)[C@H]2O)C1` yielded an IC50 [1] greater than 10 µM, an IC50 (Huh-7) greater than 10 µM and an IC50 [2] greater than 10 µM. The IC50 (Jurkat) was greater than 10 µM and the IC50 (MCF7) was greater than 10 µM.

`COc1cc(/C=C\C(=O)OC[C@@]2(C)[C@@H]3CC[C@]4(C)[C@H](CC=C5[C@@H](O)[C@]6(CCC(C)(C)C6)CC[C@]54C)[C@@]3(C)C[C@@H](O)[C@@H]2O)ccc1O` (relative stereo) showed an IC50 [1] greater than 10 µM, an IC50 (Huh-7) greater than 10 µM and an IC50 [2] greater than 10 µM. For the same compound, the IC50 (Jurkat) was greater than 10 µM and the IC50 (MCF7) was greater than 10 µM.

Compound `CC1(C)CC[C@@]2(CC[C@]3(C)C(=CC[C@@H]4[C@@]5(C)C[C@@H](O)[C@H](O)[C@@](C)(COC(=O)/C=C\c6ccc(O)cc6)[C@@H]5CC[C@]43C)[C@H]2O)C1` (relative stereo) has an IC50 [1] greater than 10 µM, an IC50 (Huh-7) greater than 10 µM and an IC50 [2] greater than 10 µM. The IC50 (Jurkat) was greater than 10 µM and the IC50 (MCF7) was greater than 10 µM.

Work on `CC1(C)CC[C@@]2(CC[C@]3(C)C(=CC[C@@H]4[C@@]5(C)C[C@@H](O)[C@H](O)[C@@](C)(COC(=O)/C=C/c6ccc(O)c(O)c6)[C@@H]5CC[C@]43C)[C@H]2O)C1` (relative stereo) yielded an IC50 [1] greater than 10 µM, an IC50 (Huh-7) of 9.7 µM and an IC50 [2] greater than 10 µM. It also gave an IC50 (Jurkat) of 9.7 µM and an IC50 (MCF7) of 4.3 µM.

For `CC1(C)CC[C@@]2(CC[C@]3(C)C(=CC[C@@H]4[C@@]5(C)C[C@@H](O)[C@H](OC(=O)/C=C/c6ccc(O)c(O)c6)[C@@](C)(CO)[C@@H]5CC[C@]43C)[C@H]2O)C1` (relative stereo), the IC50 [1] was 3 µM, the IC50 (Huh-7) was 1.9 µM and the IC50 [2] was 7.5 µM. The IC50 (Jurkat) was 3.9 µM and the IC50 (MCF7) was 4.6 µM.

Work on `CN[C@@H]1C[C@H]2O[C@@](C)([C@@H]1OC)n1c3ccccc3c3c4c(c5c6ccccc6n2c5c31)C(=O)NC4` [STAUROSPORINE] yielded an IC50 (Jurkat) of 0.14 µM.
